Laboratory results: ChEMBL document CHEMBL1806444, “Synthesis of new chalcone derivatives bearing 2,4-thiazolidinedione and benzoic acid moieties as potential anti-bacterial agents” (2011)
≈ marks a conversion by molar mass, not a printed value.

Key:
Format in all cases: functional
[1] = test system: Staphylococcus aureus; assay: Antibacterial activity against 10^5 CFU/mL Staphylococcus aureus RN4220 assessed as inhibition of bacterial growth after 24 hrs by microtiter enzyme-linked immunosorbent assay; settings: RN4220, 24 h
[2] = test system: Staphylococcus aureus; assay: Antibacterial activity against 10^5 CFU/mL Staphylococcus aureus KCTC 503 assessed as inhibition of bacterial growth after 24 hrs by microtiter enzyme-linked immunosorbent assay; settings: KCTC 503, 24 h
[3] = test system: Escherichia coli; assay: Antibacterial activity against 10^5 CFU/mL Escherichia coli 1682 assessed as inhibition of bacterial growth after 24 hrs by microtiter enzyme-linked immunosorbent assay; settings: Escherichia coli, 1682, 24 h
[4] = test system: Escherichia coli; assay: Antibacterial activity against 10^5 CFU/mL Escherichia coli 1356 assessed as inhibition of bacterial growth after 24 hrs by microtiter enzyme-linked immunosorbent assay; settings: Escherichia coli, 1356, 24 h
[5] = test system: Staphylococcus aureus; assay: Antibacterial activity against 10^5 CFU/mL quinolone-resistant Staphylococcus aureus CCARM 3505 assessed as inhibition of bacterial growth after 24 hrs by microtiter enzyme-linked immunosorbent assay; settings: CCARM 3505, 24 h
How it was run: (§1)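 Broth microdilution MIC. Bacteria grown to mid-log phase in Mueller-Hinton broth, diluted 1000-fold, and inoculated at 10⁵ CFU/mL in MHB, 0.2 mL/well in 96-well plates. Compounds dissolved in DMSO, final DMSO not exceeding 0.05%, in serial dilutions. Oxacillin and norfloxacin served as positive controls. MIC is the lowest concentration giving complete growth inhibition after 24 h at 37 °C.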

[6] = test system: Staphylococcus aureus; assay: Antibacterial activity against 10^5 CFU/mL methicillin-resistant Staphylococcus aureus CCARM 3506 assessed as inhibition of bacterial growth after 24 hrs by microtiter enzyme-linked immunosorbent assay; settings: CCARM 3506, 24 h; how it was run: as §1
[7] = test system: Staphylococcus aureus; assay: Antibacterial activity against 10^5 CFU/mL methicillin-resistant Staphylococcus aureus CCARM 3167 assessed as inhibition of bacterial growth after 24 hrs by microtiter enzyme-linked immunosorbent assay; settings: CCARM 3167, 24 h; how it was run: as §1
[8] = test system: Staphylococcus aureus; assay: Antibacterial activity against 10^5 CFU/mL quinolone-resistant Staphylococcus aureus CCARM 3519 assessed as inhibition of bacterial growth after 24 hrs by microtiter enzyme-linked immunosorbent assay; settings: CCARM 3519, 24 h; how it was run: as §1
[9] = test system: Staphylococcus aureus; assay: Ratio of oxacillin MIC to compound MIC for methicillin-resistant Staphylococcus aureus CCARM 3167
[10] = test system: Staphylococcus aureus; assay: Ratio of Norfloxacin MIC to compound MIC for methicillin-resistant Staphylococcus aureus CCARM 3167
[11] = test system: Staphylococcus aureus; assay: Ratio of oxacillin MIC to compound MIC for methicillin-resistant Staphylococcus aureus CCARM 3506
[12] = test system: Staphylococcus aureus; assay: Ratio of Norfloxacin MIC to compound MIC for methicillin-resistant Staphylococcus aureus CCARM 3506

MIC [1]	MIC [2]	MIC [3]	MIC [4]	Structure (SMILES)	MIC [5]	MIC [6]	MIC [7]	MIC [8]	Ratio [9]	Ratio [10]	Ratio [11]	Ratio [12]
> 64 µg/mL	> 64 µg/mL	> 64 µg/mL	> 64 µg/mL	COC(=O)c1ccc(CN2C(=O)S/C(=C\c3ccc(/C=C/C(=O)c4cccc(O)c4)cc3)C2=O)cc1								
> 64 µg/mL	> 64 µg/mL	> 64 µg/mL	> 64 µg/mL	COC(=O)c1ccc(CN2C(=O)S/C(=C\c3ccc(/C=C/C(=O)c4cccc(Br)c4)cc3)C2=O)cc1								
> 64 µg/mL	> 64 µg/mL	> 64 µg/mL	> 64 µg/mL	COC(=O)c1ccc(CN2C(=O)S/C(=C\c3ccc(/C=C/C(=O)c4ccc(Br)cc4)cc3)C2=O)cc1								
> 64 µg/mL	> 64 µg/mL	> 64 µg/mL	> 64 µg/mL	COC(=O)c1ccc(CN2C(=O)S/C(=C\c3ccc(/C=C/C(=O)c4ccc(Cl)cc4)cc3)C2=O)cc1								
> 64 µg/mL	> 64 µg/mL	> 64 µg/mL	> 64 µg/mL	COC(=O)c1ccc(CN2C(=O)S/C(=C\c3ccc(/C=C/C(=O)c4ccccc4Br)cc3)C2=O)cc1								
> 64 µg/mL	> 64 µg/mL	> 64 µg/mL	> 64 µg/mL	COC(=O)c1ccc(CN2C(=O)S/C(=C\c3ccc(/C=C/C(=O)c4ccccc4F)cc3)C2=O)cc1								
> 64 µg/mL	> 64 µg/mL	> 64 µg/mL	> 64 µg/mL	COC(=O)c1ccc(CN2C(=O)S/C(=C\c3ccc(/C=C/C(=O)c4ccc(Cl)cc4Cl)cc3)C2=O)cc1								
> 64 µg/mL	> 64 µg/mL	> 64 µg/mL	> 64 µg/mL	COC(=O)c1ccc(CN2C(=O)S/C(=C\c3ccc(/C=C/C(=O)c4ccc(C)cc4)cc3)C2=O)cc1								
> 64 µg/mL	> 64 µg/mL	> 64 µg/mL	> 64 µg/mL	O=C(O)c1ccc(CN2C(=O)S/C(=C\c3ccc(/C=C/C(=O)c4ccc5ccccc5c4)cc3)C2=O)cc1								
> 64 µg/mL	> 64 µg/mL	> 64 µg/mL	> 64 µg/mL	Cc1ccc(C(=O)/C=C/c2ccc(/C=C3\SC(=O)N(Cc4ccc(C(=O)O)cc4)C3=O)cc2)cc1								
> 64 µg/mL	> 64 µg/mL	> 64 µg/mL	> 64 µg/mL	Cc1ccc(C(=O)/C=C/c2ccc(/C=C3\SC(=O)N(Cc4ccc(C(=O)O)cc4)C3=O)cc2)c(C)c1								
> 64 µg/mL	> 64 µg/mL	> 64 µg/mL	> 64 µg/mL	O=C(O)c1ccc(CN2C(=O)S/C(=C\c3ccc(/C=C/C(=O)c4ccccc4F)cc3)C2=O)cc1								
> 64 µg/mL	> 64 µg/mL	> 64 µg/mL	> 64 µg/mL	O=C(O)c1ccc(CN2C(=O)S/C(=C\c3ccc(/C=C/C(=O)c4ccc(F)cc4)cc3)C2=O)cc1								
> 64 µg/mL	> 64 µg/mL	> 64 µg/mL	> 64 µg/mL	O=C(O)c1ccc(CN2C(=O)S/C(=C\c3ccc(/C=C/C(=O)c4cccc(Cl)c4)cc3)C2=O)cc1								
> 64 µg/mL	> 64 µg/mL	> 64 µg/mL	> 64 µg/mL	O=C(O)c1ccc(CN2C(=O)S/C(=C\c3ccc(/C=C/C(=O)c4ccc(Cl)cc4)cc3)C2=O)cc1								
> 64 µg/mL	> 64 µg/mL	> 64 µg/mL	> 64 µg/mL	COc1cccc(C(=O)/C=C/c2ccc(/C=C3\SC(=O)N(Cc4ccc(C(=O)O)cc4)C3=O)cc2)c1								
> 64 µg/mL	> 64 µg/mL	> 64 µg/mL	> 64 µg/mL	O=C(O)c1ccc(CN2C(=O)S/C(=C\c3ccc(/C=C/C(=O)c4ccc(O)cc4)cc3)C2=O)cc1								
> 64 µg/mL	> 64 µg/mL	> 64 µg/mL	> 64 µg/mL	COC(=O)c1ccc(CN2C(=O)S/C(=C\c3ccc(/C=C/C(=O)c4ccc(O)cc4)cc3)C2=O)cc1								

The remaining lines, values behind:

Structure (SMILES)	MIC [1]	MIC [2]	MIC [3]	MIC [4]	MIC [5]	MIC [6]	MIC [7]	MIC [8]	Ratio [9]	Ratio [10]	Ratio [11]	Ratio [12]
COC(=O)c1ccc(CN2C(=O)S/C(=C\c3ccc(/C=C/C(=O)c4ccccc4O)cc3)C2=O)cc1	> 64 µg/mL	> 64 µg/mL	> 64 µg/mL	> 64 µg/mL								
COC(=O)c1ccc(CN2C(=O)S/C(=C\c3ccc(/C=C/C(=O)c4ccccc4OC)cc3)C2=O)cc1	> 64 µg/mL	> 64 µg/mL	> 64 µg/mL	> 64 µg/mL								
COC(=O)c1ccc(CN2C(=O)S/C(=C\c3ccc(/C=C/C(=O)c4cccc(OC)c4)cc3)C2=O)cc1	> 64 µg/mL	> 64 µg/mL	> 64 µg/mL	> 64 µg/mL								
COC(=O)c1ccc(CN2C(=O)S/C(=C\c3ccc(/C=C/C(=O)c4ccccc4Cl)cc3)C2=O)cc1	> 64 µg/mL	> 64 µg/mL	> 64 µg/mL	> 64 µg/mL								
COC(=O)c1ccc(CN2C(=O)S/C(=C\c3ccc(/C=C/C(=O)c4cccc(Cl)c4)cc3)C2=O)cc1	> 64 µg/mL	> 64 µg/mL	> 64 µg/mL	> 64 µg/mL								
COC(=O)c1ccc(CN2C(=O)S/C(=C\c3ccc(/C=C/C(=O)c4ccc(F)cc4)cc3)C2=O)cc1	> 64 µg/mL	> 64 µg/mL	> 64 µg/mL	> 64 µg/mL								
COC(=O)c1ccc(CN2C(=O)S/C(=C\c3ccc(/C=C/C(=O)c4ccc(C)cc4C)cc3)C2=O)cc1	> 64 µg/mL	> 64 µg/mL	> 64 µg/mL	> 64 µg/mL								
COC(=O)c1ccc(CN2C(=O)S/C(=C\c3ccc(/C=C/C(=O)c4ccccc4)cc3)C2=O)cc1	> 64 µg/mL	> 64 µg/mL	> 64 µg/mL	> 64 µg/mL								
COC(=O)c1ccc(CN2C(=O)S/C(=C\c3ccc(/C=C/C(=O)c4ccc5ccccc5c4)cc3)C2=O)cc1	> 64 µg/mL	> 64 µg/mL	> 64 µg/mL	> 64 µg/mL								
O=C(O)c1ccc(CN2C(=O)S/C(=C\c3ccc(/C=C/C(=O)c4ccc(Cl)cc4Cl)cc3)C2=O)cc1	> 64 µg/mL	> 64 µg/mL	> 64 µg/mL	> 64 µg/mL								
O=C(O)c1ccc(CN2C(=O)S/C(=C\c3ccc(/C=C/C(=O)c4ccccc4Cl)cc3)C2=O)cc1	1 µg/mL (≈ 1.98 µM)	2 µg/mL (≈ 3.97 µM)	> 64 µg/mL	> 64 µg/mL	2 µg/mL (≈ 3.97 µM)	1 µg/mL (≈ 1.98 µM)	1 µg/mL (≈ 1.98 µM)	2 µg/mL (≈ 3.97 µM)				
O=C(O)c1ccc(CN2C(=O)S/C(=C\c3ccc(/C=C/C(=O)c4ccccc4Br)cc3)C2=O)cc1	2 µg/mL (≈ 3.65 µM)	4 µg/mL (≈ 7.29 µM)	> 64 µg/mL	> 64 µg/mL	2 µg/mL (≈ 3.65 µM)	1 µg/mL (≈ 1.82 µM)	1 µg/mL (≈ 1.82 µM)	2 µg/mL (≈ 3.65 µM)				
O=C(O)c1ccc(CN2C(=O)S/C(=C\c3ccc(/C=C/C(=O)c4cccc(Br)c4)cc3)C2=O)cc1	> 64 µg/mL	> 64 µg/mL	> 64 µg/mL	> 64 µg/mL								
O=C(O)c1ccc(CN2C(=O)S/C(=C\c3ccc(/C=C/C(=O)c4ccc(Br)cc4)cc3)C2=O)cc1	> 64 µg/mL	> 64 µg/mL	> 64 µg/mL	> 64 µg/mL								
COc1ccccc1C(=O)/C=C/c1ccc(/C=C2\SC(=O)N(Cc3ccc(C(=O)O)cc3)C2=O)cc1	2 µg/mL (≈ 4 µM)	4 µg/mL (≈ 8.01 µM)	> 64 µg/mL	> 64 µg/mL	4 µg/mL (≈ 8.01 µM)	2 µg/mL (≈ 4 µM)	2 µg/mL (≈ 4 µM)	2 µg/mL (≈ 4 µM)				
COc1ccc(C(=O)/C=C/c2ccc(/C=C3\SC(=O)N(Cc4ccc(C(=O)O)cc4)C3=O)cc2)cc1	> 64 µg/mL	> 64 µg/mL	> 64 µg/mL	> 64 µg/mL								
O=C(O)c1ccc(CN2C(=O)S/C(=C\c3ccc(/C=C/C(=O)c4ccccc4O)cc3)C2=O)cc1	> 64 µg/mL	> 64 µg/mL	> 64 µg/mL	> 64 µg/mL								
O=C(O)c1ccc(CN2C(=O)S/C(=C\c3ccc(/C=C/C(=O)c4cccc(O)c4)cc3)C2=O)cc1	2 µg/mL (≈ 4.12 µM)	4 µg/mL (≈ 8.24 µM)	> 64 µg/mL	> 64 µg/mL	2 µg/mL (≈ 4.12 µM)	1 µg/mL (≈ 2.06 µM)	1 µg/mL (≈ 2.06 µM)	2 µg/mL (≈ 4.12 µM)				
O=C(O)c1ccc(CN2C(=O)S/C(=C\c3ccc(/C=C/C(=O)c4ccccc4)cc3)C2=O)cc1	1 µg/mL (≈ 2.13 µM)	2 µg/mL (≈ 4.26 µM)	> 64 µg/mL	> 64 µg/mL	2 µg/mL (≈ 4.26 µM)	0.5 µg/mL (≈ 1.06 µM)	1 µg/mL (≈ 2.13 µM)	2 µg/mL (≈ 4.26 µM)	64	8	64	8
COC(=O)c1ccc(CN2C(=O)S/C(=C\c3ccc(/C=C/C(=O)c4ccc(OC)cc4)cc3)C2=O)cc1	> 64 µg/mL	> 64 µg/mL	> 64 µg/mL	> 64 µg/mL								
CCn1cc(C(=O)O)c(=O)c2cc(F)c(N3CCNCC3)cc21 [NORFLOXACIN]	2 µg/mL (≈ 6.26 µM)	2 µg/mL (≈ 6.26 µM)	16 µg/mL (≈ 50.1 µM)	16 µg/mL (≈ 50.1 µM)	> 64 µg/mL	4 µg/mL (≈ 12.5 µM)	8 µg/mL (≈ 25.1 µM)	> 64 µg/mL				
Cc1onc(-c2ccccc2)c1C(=O)N[C@@H]1C(=O)N2[C@@H]1SC(C)(C)[C@@H]2C(=O)O [OXACILLIN]	1 µg/mL (≈ 2.49 µM)	1 µg/mL (≈ 2.49 µM)	> 64 µg/mL	> 64 µg/mL	1 µg/mL (≈ 2.49 µM)	> 64 µg/mL	> 64 µg/mL	1 µg/mL (≈ 2.49 µM)				
